Here are results for 12 compounds from ChEMBL document CHEMBL3244281, “Antiviral activity of some beta-diketones. 3. Aryl bis(beta-diketones). Antiherpetic activity” (1978).

The subject of test [1] is Human alphaherpesvirus 2. Put plainly: Antiviral activity against HSV2.
The test system of test [2] is Human alphaherpesvirus 1. As to the kind of experiment: Antiviral activity against HSV1. The format is functional.
The subject of test [3] is Human alphaherpesvirus 1. As to the kind of experiment: Antiherpetic activity against HSV1 AA infected in guinea pig skin assessed as reduction of scab formation at 2% administered 24 hrs after infection as vanishing cream base daily 5 times for 4 days. Type of test: functional, organism-based. The procedure, abridged: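 Guinea pigs had HSV-1 applied to shaved, epilated flanks: 0.1 mL tissue-culture virus (titer 10^6.25 TCID50) driven in by multiple vaccination-gun punctures. A 2% vanishing-cream preparation was applied topically from 24 h postinfection, five times daily for 4 days. Placebo-treated animals served as controls. Two scorers rated vesicles and followed lesions and scabbing to day 7.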

For test [4], the system named is Human alphaherpesvirus 2. As to the kind of experiment: Antiviral activity against HSV2 Curtis infected in monkey BSC-1 cells assessed as reduction of plaque formation at 2 ug/ml after 4 days using crystal violet staining relative to control. Type of test: functional. Conditions: Human alphaherpesvirus 2, Curtis, BSC-1, in Primates, 96 h. An outline of the steps: (§1)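 BSC-1 monolayers, 4 days old and confluent, were infected with 20-60 PFU in MEM + 2% FCS. They were overlaid with agar (1% ionagar + 2× M-199 + 5% FCS) containing compound, four flasks per condition. Uninfected monolayers with compound served as controls. Flasks were incubated inverted at 37 °C for 4 days, formalin-fixed overnight at 4 °C and crystal violet-stained. Mean plaque count gave % reduction versus infected untreated cultures.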

The subject of test [5] is Human alphaherpesvirus 2. Put plainly: Antiviral activity against HSV2 Curtis infected in monkey BSC-1 cells assessed as reduction of plaque formation at 3 ug/ml after 4 days using crystal violet staining relative to control. The format is functional. Conditions: Human alphaherpesvirus 2, Curtis, BSC-1, 96 h. The procedure, abridged:
as §1

Test [6] has as its system Human alphaherpesvirus 2. As to the kind of experiment: Antiviral activity against HSV2 Curtis infected in monkey BSC-1 cells assessed as reduction of plaque formation at 4 ug/ml after 4 days using crystal violet staining relative to control. Type of test: functional. Conditions: Human alphaherpesvirus 2, Curtis, BSC-1, in Primates, 96 h. The procedure, abridged:
as §1

The subject of test [7] is Human alphaherpesvirus 1. Put plainly: Antiviral activity against HSV1 Sheely infected in monkey BSC-1 cells assessed as reduction of plaque formation at 2 ug/ml after 4 days using crystal violet staining relative to control. Type of test: functional. Conditions: Human alphaherpesvirus 1, Sheely, BSC-1, in Primates, 96 h. The procedure, abridged:
as §1

Test [8] has as its system Human alphaherpesvirus 1. As to the kind of experiment: Antiviral activity against HSV1 Sheely infected in monkey BSC-1 cells assessed as reduction of plaque formation at 3 ug/ml after 4 days using crystal violet staining relative to control. Type of test: functional. Conditions: Human alphaherpesvirus 1, Sheely, BSC-1, in Primates, 96 h. An outline of the steps:
as §1

Test [9] relates to Human alphaherpesvirus 1. Put plainly: Antiviral activity against HSV1 Sheely infected in monkey BSC-1 cells assessed as reduction of plaque formation at 4 ug/ml after 4 days using crystal violet staining relative to control. The format is functional. Conditions: Human alphaherpesvirus 1, Sheely, BSC-1, in Primates, 96 h. An outline of the steps:
as §1

The structures appear in SMILES notation. Values after ≈ are worked out from the molar mass of the structure shown. Active and inactive are the calls of the source. No cut-off for these calls is given here.

Take `CCC(=O)C(CCCOc1ccc(OCCCC(C(=O)CC)C(=O)CC)cc1)C(=O)CC`: the MIC entry in the test on Human alphaherpesvirus 2 [1] is “inactive”.
In the case of `CCC(=O)C(CCCCCCOc1ccc(OCCCCCCC(C(=O)CC)C(=O)CC)c(C)c1)C(=O)CC`, in the test with Human alphaherpesvirus 1 [2], the MIC was determined as 25 µg/mL (≈ 45.9 µM).
With `CCC(=O)C(CCCCCCOc1ccc(OCCCCCCC(C(=O)CC)C(=O)CC)cc1)C(=O)CC`, the outcome in the test on Human alphaherpesvirus 1 [3] was Active. The compound also returned an MIC against Human alphaherpesvirus 1 [2] of 6 µg/mL (≈ 11.3 µM). Further, the inhibition at 2 µg/mL with Human alphaherpesvirus 2 [4] turned out to be 18%; in the test on Human alphaherpesvirus 1 [7], 21%. For the same compound, the inhibition at 3 µg/mL in the test with Human alphaherpesvirus 2 [5] came out at 59%; in the test with Human alphaherpesvirus 1 [8] it was 43%. Further, the inhibition at 4 µg/mL is 93% in the test with Human alphaherpesvirus 2 [6] and 89% with Human alphaherpesvirus 1 [9].
As to `CCC(=O)C(CCCCCOc1ccc(OCCCCC(C(=O)CC)C(=O)CC)cc1)C(=O)CC`, the MIC result in the test with Human alphaherpesvirus 2 [1] was “inactive”.
`CCC(=O)C(CCCCCCOc1cccc(OCCCCCCC(C(=O)CC)C(=O)CC)c1)C(=O)CC` displayed an MIC against Human alphaherpesvirus 1 [2] of 12 µg/mL (≈ 22.6 µM).
In the case of `CCC(=O)C(CCCCCCOc1ccc(OCCCCCCC(C(=O)CC)C(=O)CC)c(Cl)c1)C(=O)CC`, the MIC against Human alphaherpesvirus 1 [2] was determined as 6 µg/mL (≈ 10.6 µM).
The same measure, in the same setting: in the case of `CCC(=O)C(CCCCCOc1ccc(OCCCCCC(C(=O)CC)C(=O)CC)cc1)C(=O)CC` it was 3 µg/mL (≈ 5.97 µM).
On to `CCC(=O)C(CCCCOc1ccc(OCCCC(C(=O)CC)C(=O)CC)cc1)C(=O)CC`, for which the MIC result in the test with Human alphaherpesvirus 2 [1] was “inactive”.
Consider `CCC(=O)C(CCCCCCOc1cc(Cl)c(OCCCCCCC(C(=O)CC)C(=O)CC)cc1Cl)C(=O)CC`, for which the MIC in the test with Human alphaherpesvirus 1 [2] was determined as 6 µg/mL (≈ 10 µM).
`CCC(=O)C(CCCCOc1ccc(OCCCCC(C(=O)CC)C(=O)CC)cc1)C(=O)CC` displayed an MIC in the test on Human alphaherpesvirus 1 [2] of 3 µg/mL (≈ 6.32 µM).
In the test on Human alphaherpesvirus 1 [2], `CCC(=O)C(CCCCCCCOc1ccc(OCCCCCCCC(C(=O)CC)C(=O)CC)cc1)C(=O)CC` displayed an MIC of 25 µg/mL (≈ 44.7 µM).
`CCC(=O)C(CCCCCCCCOc1ccc(OCCCCCCCCC(C(=O)CC)C(=O)CC)cc1)C(=O)CC`: the MIC result in the test with Human alphaherpesvirus 2 [1] is “inactive”.

Broadly, the inhibition is the relative decrease from the control value, in per cent.
